Source: PMC4361317 (Nuclear medicine and biology, 2014)
“Also recorded” adds a separate entry of the source. Where a SMILES comes first, the peptide text is derived from it. Bridges are numbered along the chain shown (N, C = ends). [ ]: non-standard residue; d: D form. Aoc = NCCCCCCCC(=O)O

Experiments:
[1] = test system: M21 human melanoma-xenografted nude mice; settings: mouse, in vivo; cited from earlier work
αvβ3 integrin receptor = αvβ3 integrin receptor (Homo sapiens, UniProt P05106+P06756); assay type: binding
How it was run: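 M21 cells (1×10^5/well) were placed on 0.65 µm filter plates and incubated for 2 h at 25 °C with ~30,000 cpm 125I-echistatin and 10−11 to 10−4 M test compound. The binding medium was HEPES-buffered MEM pH 7.4 with BSA and phenanthroline. Bound and free ligand were separated by vacuum filtration with two ice-cold BSA/PBS pH 7.4 rinses, and the PVDF filters were gamma counted. Triplicate; IC50 calculated.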

MC1 receptor = MC1 receptor (Homo sapiens, UniProt Q01726); test: In vitro competitive binding, MC1 receptor, M21 human melanoma cells, ^125I-
How it was run: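 Intact M21 cells (1.5×10^5/well) were incubated for 2 h at 37 °C with ~30,000 cpm 125I-(Tyr2)-NDP-MSH plus 10−12 to 10−5 M test compound. Medium was MEM with 25 mM HEPES pH 7.4, 0.2% BSA and 0.3 mM 1,10-phenanthroline. Cells were rinsed twice with ice-cold 0.2% BSA/0.01 M PBS pH 7.4, lysed in 1 N NaOH for 5 min and gamma counted. Triplicate; IC50 calculated.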

Compound | melanoma uptake relative to ^99mTc-RAD-Lys-(Arg^11)CCMSH [1] [times] | melanoma uptake relative to ^99mTc-RGD-Lys-(Arg^11)CCMSHscramble [1] [times] | IC50 (αvβ3 integrin receptor) [nM] | binding affinity for αvβ3 integrin receptor (in words) (αvβ3 integrin receptor; M21 cells) | αvβ3 integrin receptor binding affinity, compared with RGD-PEG2-(Arg^11)CCMSH (αvβ3 integrin receptor; M21 cells) | IC50 (MC1 receptor) [nM] | MC1 receptor binding affinity, compared with RGD-PEG2-(Arg^11)CCMSH (MC1 receptor; M21 cells)
cyclic(Arg-Gly-Asp-DTyr-Asp)-Lys-(^99mTc-[Cys^3,4,10, D-Phe^7, Arg^11]α-MSH3–13) (bicyclic or more) [^99mTc-RGD-Lys-(Arg^11)CCMSH] | 2.5 | 2.2 |  |  |  |  | 
CC(C)[C@H](NC(=O)[C@@H]1CCCN1C(=O)[C@H](CCCNC(=N)N)NC(=O)[C@H](CS)NC(=O)[C@H](Cc1c[nH]c2ccccc12)NC(=O)[C@H](CCCNC(=N)N)NC(=O)[C@@H](Cc1ccccc1)NC(=O)[C@H](Cc1c[nH]cn1)NC(=O)[C@H](CCC(=O)O)NC(=O)[C@H](CS)NC(=O)[C@H](CS)NC(=O)CCCCCCCNC(=O)[C@@H]1CC(=O)N[C@@H](CCCNC(=N)N)C(=O)NCC(=O)N[C@@H](CC(=O)O)C(=O)N[C@H](Cc2ccc(O)cc2)C(=O)N1)C(N)=O [RGD-Aoc-(Arg^11)CCMSH] (RGD[dY]D[Aoc]CCEH[dF]RWCRPV-NH2; lactam N-5) |  |  | 1130 ± 26 | low micromolar range | stronger receptor binding affinity; also recorded: slightly stronger binding affinities | 1.5 ± 0.2 | stronger receptor binding affinity; also recorded: slightly stronger binding affinities
